Results as given in ChEMBL document CHEMBL4425108, “A Selective and Slowly Reversible Inhibitor of l-Type Amino Acid Transporter 1 (LAT1) Potentiates Antiproliferative Drug Efficacy in Cancer Cells” (J Med Chem, 2016).
≈ marks a conversion by molar mass, not a printed value.

Assays:
[1] = Tmax in mouse plasma at 23 umol/kg, ip administered as bolus by LC-MS analysis; type: ADME, organism-based
How it was run: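 Adult male mice (25 ± 5 g) given a single i.p. bolus of 23 µmol/kg, dosing solution 1.36 mM in 10% (v/v) DMSO, 20% (w/v) hydroxypropyl-β-cyclodextrin, 0.9% NaCl in water. Decapitation at time points 10–480 min; plasma, brain, liver, prostate, kidney, heart collected. Acetonitrile precipitation with repaglinide internal standard, LC-MS (ESI positive). tmax and t½β taken from concentration-time data; mean ± SEM, n=3.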

[2] = Metabolic stability in human plasma at 37 degreeC in presence of NADPH regenerating system measured after 2 hrs by HPLC analysis; type: ADME, cell-free
[3] = Plasma concentration in mouse at 23 umol/kg, ip measured after 10 mins; type: ADME, organism-based
[4] = AUC (0 to 480 min) in mouse brain at 23 umol/kg, ip administered as bolus by LC-MS analysis; type: ADME, organism-based; set-up: time < 8 hr, dose 23 umol/kg, route intraperitoneal; settings: in vivo, 8 h
How it was run: (§1)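 Male adult mice (25 ± 5 g) given a single i.p. bolus at 23 µmol/kg. The dosing solution was 1.36 mM in 10% (v/v) DMSO, 20% (w/v) hydroxypropyl-β-cyclodextrin and 0.9% NaCl. Animals were decapitated at seven time points from 10 to 480 min. Plasma and tissues were acetonitrile-precipitated with repaglinide internal standard and analysed by LC-MS. Parameters were derived from concentration–time data, mean ± SEM (n=3).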

[5] = molecular target: T1, Large neutral amino acids transporter small subunit 1 (Homo sapiens, UniProt Q01650); assay: Inhibition of LAT1 in human MCF7 cells assessed as potentiation of bestatin-induced antiproliferative activity by measuring reduction in cell viability at 25 uM measured after 48 hrs by resazurin dye-based fluorimetric analysis
T1 sequence (Q01650 whole entry): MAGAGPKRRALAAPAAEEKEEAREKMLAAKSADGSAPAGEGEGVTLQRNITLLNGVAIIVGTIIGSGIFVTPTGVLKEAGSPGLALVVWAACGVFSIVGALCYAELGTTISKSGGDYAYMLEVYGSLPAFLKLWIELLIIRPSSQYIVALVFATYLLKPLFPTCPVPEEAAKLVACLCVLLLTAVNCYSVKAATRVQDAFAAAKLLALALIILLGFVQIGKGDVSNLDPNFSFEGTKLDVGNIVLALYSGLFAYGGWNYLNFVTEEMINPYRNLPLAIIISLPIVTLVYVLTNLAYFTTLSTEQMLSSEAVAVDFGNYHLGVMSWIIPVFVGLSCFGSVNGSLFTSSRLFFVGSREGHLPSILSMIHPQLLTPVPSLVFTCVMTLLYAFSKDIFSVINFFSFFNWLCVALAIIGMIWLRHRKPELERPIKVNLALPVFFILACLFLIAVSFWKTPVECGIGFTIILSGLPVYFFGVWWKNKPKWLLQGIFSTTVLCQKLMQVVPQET
How it was run: (§2)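 MCF-7 cells seeded 2 × 10^4/well on collagen-coated plates, treated one day later in growth medium with inhibitor (25 or 100 µM) plus bestatin or cisplatin (100 µM) for up to 3 days. Viability read daily by resazurin fluorescence (ex 560/em 590 nm). Viability is treated relative to untreated control. Mean ± SD, n=3.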

[6] = molecular target: T1, Large neutral amino acids transporter small subunit 1; assay: Competitive inhibition of [14C]-L-leucine uptake at LAT1 in human MCF7 cells preincubated for 5 mins followed by addition of substrate measured during 5 mins by liquid scintillation counting; type: cell-based
[7] = molecular target: T2, Large neutral amino acids transporter small subunit 2 (Homo sapiens) (UniProt Q9UHI5); assay: Competitive inhibition of [14C]-L-alanine uptake at LAT2 in human MCF7 cells at 100 uM preincubated for 10 mins followed by addition of substrate measured during 5 mins by liquid scintillation counting; type: cell-based
T2 sequence (whole entry): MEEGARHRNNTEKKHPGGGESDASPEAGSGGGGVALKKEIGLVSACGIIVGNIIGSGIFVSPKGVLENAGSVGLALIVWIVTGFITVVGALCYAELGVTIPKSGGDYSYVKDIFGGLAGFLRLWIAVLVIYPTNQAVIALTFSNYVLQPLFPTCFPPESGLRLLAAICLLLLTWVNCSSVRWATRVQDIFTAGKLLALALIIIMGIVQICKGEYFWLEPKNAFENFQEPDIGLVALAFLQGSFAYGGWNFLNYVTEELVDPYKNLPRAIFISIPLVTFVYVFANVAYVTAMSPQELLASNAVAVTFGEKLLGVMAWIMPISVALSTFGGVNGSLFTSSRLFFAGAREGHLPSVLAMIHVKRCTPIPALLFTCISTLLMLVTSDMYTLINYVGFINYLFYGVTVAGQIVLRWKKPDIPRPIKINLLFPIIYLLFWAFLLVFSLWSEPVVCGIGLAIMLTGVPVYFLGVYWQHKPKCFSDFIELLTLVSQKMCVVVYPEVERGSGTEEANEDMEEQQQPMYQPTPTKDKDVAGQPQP
How it was run: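 MCF-7 cells were seeded at 1 × 10^5 cells/well and used one day later. Cells were washed and pre-incubated 10 min at 37 °C in HEPES-buffered HBSS (choline chloride, pH 7.4). Uptake of 10.0 µM [14C]-L-alanine ran 5 min at 37 °C with test agent (1–1000 µM) or DMSO blank. Cells were then given three ice-cold washes, lysed in 0.1 M NaOH and counted by liquid scintillation; n=3.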

[8] = Fraction unbound in mouse brain at 23 umol/kg, ip administered as bolus by LC-MS analysis; type: ADME, organism-based
How it was run: (§3)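 Unbound fraction was measured by equilibrium dialysis at 100 µM in mouse plasma and in brain, liver, kidney, heart and prostate homogenates.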

[9] = Unbound AUC (0 to 480 mins) in mouse liver at 23 umol/kg, ip administered as bolus by LC-MS analysis; type: ADME, organism-based; settings: in vivo
How it was run: (§4)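 Male mice (25 ± 5 g) dosed i.p. as a bolus at 23 µmol/kg in DMSO/hydroxypropyl-β-cyclodextrin/saline vehicle, sampled at time points 10–480 min; plasma and tissue homogenates (1:3 water) analysed by LC-MS. […] Mean ± SEM.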

[10] = Unbound AUC (0 to 480 mins) in mouse plasma at 23 umol/kg, ip administered as bolus by LC-MS analysis; type: ADME, organism-based; settings: in vivo; how it was run: as §4
MCF7 = assay: Antiproliferative activity against human MCF7 cells assessed as reduction in cell viability at 25 measured after 72 hrs by resazurin dye-based fluorimetric analysis; type: functional
How it was run: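 MCF-7 cells were seeded at 2 × 10^4 cells/well on collagen-coated plates and treated one day later. Agents were given alone or combined (25 or 100 µM with 100 µM partner drug) in growth medium for 3 days. Viability was read daily by resazurin fluorescence (ex 560/em 590 nm) and expressed relative to untreated controls.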

[11] = AUC (0 to 480 min) in mouse prostate at 23 umol/kg, ip administered as bolus by LC-MS analysis; type: ADME, organism-based, Prostate gland; set-up: dose 23 umol/kg, time < 8 hr, route intraperitoneal; settings: in vivo, 8 h; how it was run: as §1
[12] = Ratio of IC50 for human MCF7 cells to IC50 for [14C]-L-leucine uptake at LAT1 in human MCF7 cells
[13] = Fraction unbound in mouse kidney at 23 umol/kg, ip administered as bolus by LC-MS analysis; type: ADME, organism-based; how it was run: as §3
[14] = Terminal half life in mouse heart at 23 umol/kg, ip administered as bolus by LC-MS analysis; type: ADME, organism-based; settings: read-out: beta t1/2; how it was run: as §1
[15] = Aqueous solubility of the compound measured after 4 hrs by HPLC method; type: physicochemical
Mus musculus = assay: Binding affinity to LAT1 in mouse brain assessed as inhibition of [14C]-L-leucine uptake at 23 umol/kg, ip measured post perfusion with [14C]-L-leucine; type: functional, organism-based; settings: TDE = time-dependent effect
How it was run: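 Mice under ketamine/xylazine anaesthesia had the right common carotid artery cannulated. Brains were perfused at 37 °C, 2.5 mL/min, for 30 s with 0.157 µM [14C]-L-leucine, then 2 s with analyte-free buffer at 4 °C. Perfusion took place 10 or 180 min after 23 µmol/kg i.p. dosing.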

[16] = molecular target: T1, Large neutral amino acids transporter small subunit 1; assay: Inhibition of LAT1 in human MCF7 cells assessed as potentiation of cisplatin-induced antiproliferative activity by measuring reduction in cell viability at 100 uM measured after 48 hrs by resazurin dye-based fluorimetric analysis; how it was run: as §2
[17] = Terminal half life in mouse brain at 23 umol/kg, ip administered as bolus by LC-MS analysis; type: ADME, organism-based; settings: read-out: beta t1/2; how it was run: as §1
[18] = Fraction unbound in mouse prostate at 23 umol/kg, ip administered as bolus by LC-MS analysis; type: ADME, organism-based, Prostate gland; how it was run: as §3

- Tmax [1]: 10 min
- Stability [2]: Stable
- concentration at 10 min [3]: 20 µM
- AUC [4]: 11 nmol/g/min
- IC50 [6]: 18.2 µM
- inhibition [6]: Dose-dependent effect
- inhibition [7]: 3.93%
- fraction unbound [8]: 0.0103
- fAUC [9]: 18.9 nmol/g/min
- fAUC [10]: 7.8 nmol/min/mL
- AUC [11]: 1275 nmol/g/min
- fraction unbound [13]: 0.0166
- half-life [14]: 19.8 min
- solubility at 4 h [15]: 1160 µg/mL (≈ 1970 µM)
- Activity (Mus musculus): Tde
- half-life [17]: 71.6 min
- fraction unbound [18]: 0.0144
Structure (SMILES): CNC(=O)COc1ccc(-c2c(C#N)c(NC(=O)c3cccc(C[C@H](N)C(=O)O)c3)n3c(nc4ccccc43)c2C#N)cc1
- Activity [5]: 40.5%
- Activity (MCF7): 34.8%
- Ratio IC50 [12]: 6.9
- Activity [16]: 60.4%
